Tests used:
Hepatitis C virus = assay: Antiviral activity against Hepatitis C virus genotype 1b infected in human HuH7 cells assessed as inhibition of viral replication; assay type: functional, organism-based, Hepacivirus hominis
Huh-7 = assay: Cytotoxicity against human HuH7 cells; assay type: cell-based
Human alphaherpesvirus 1 [1] = assay: Antiviral activity against acyclovir-resistant thymidine kinase-deficient Herpes simplex virus 1 KOS infected in HEL cells assessed as inhibition of virus-induced cytopathicity; assay type: functional, organism-based; details: Human alphaherpesvirus 1, KOS
[2] = Cytotoxicity against HEL cells; assay type: cell-based; details: human
L1210 [3] = assay: Cytostatic activity against mouse L1210 cells assessed as growth inhibition after 2 days by particle counting analysis; assay type: functional, cell-based; details: L1210, 48 h
Procedure, shortened: (§1)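 Tumor cells seeded and exposed to a range of compound concentrations. Cell number counted with a particle counter after 2 days (L1210, L1210/TK) or 3 days (CEM, CEM/TK, HeLa, HeLa TK, Caco-2, Colo-320).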

CCRF-CEM [4] = assay: Cytostatic activity against human CEM cells assessed as growth inhibition after 3 days by particle counting analysis; assay type: functional, cell-based; details: 72 h; procedure, shortened: as §1
Human alphaherpesvirus 2 = assay: Antiviral activity against Herpes simplex virus 2 G infected in HEL cells assessed as inhibition of virus-induced cytopathicity; assay type: functional, organism-based; details: Human alphaherpesvirus 2, strain G
HeLa [5] = assay: Cytostatic activity against human HeLa cells assessed as growth inhibition after 3 days by particle counting analysis; assay type: functional, cell-based; details: 72 h; procedure, shortened: as §1
Human alphaherpesvirus 1 [6] = assay: Antiviral activity against Herpes simplex virus 1 KOS infected in HEL cells assessed as inhibition of virus-induced cytopathicity; assay type: functional, organism-based; details: Human alphaherpesvirus 1, KOS
Felid alphaherpesvirus 1 = assay: Antiviral activity against Feline herpesvirus infected in cat CRFK cells assessed as inhibition of virus-induced cytopathicity; assay type: functional, organism-based; details: Felid alphaherpesvirus 1, CRFK
HeLa [7] = assay: Cytostatic activity against thymidine kinase-deficient human HeLa cells assessed as growth inhibition after 3 days by particle counting analysis; assay type: functional, cell-based; details: 72 h; procedure, shortened: as §1
L1210 [8] = assay: Cytostatic activity against thymidine kinase-deficient mouse L1210 cells assessed as growth inhibition after 2 days by particle counting analysis; assay type: functional, cell-based; details: L1210, 48 h; procedure, shortened: as §1
[9] = test system: Human immunodeficiency virus 1; assay: Antiviral activity against HIV1 3B infected in human CEM cells assessed as virus-induced giant cell formation after 4 days by microscopic analysis; assay type: functional, organism-based; details: Human immunodeficiency virus 1, 3B, CCRF-CEM, 96 h
Procedure, shortened: (§2)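 CEM cells (∼3 × 10^5 cells/cm3) infected with 100 CCID50/mL of HIV-1(IIIB) or HIV-2(ROD), seeded into wells with compound dilutions. Giant cell formation examined microscopically after 4 days at 37 °C.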

[10] = test system: Human immunodeficiency virus 2; assay: Antiviral activity against HIV2 ROD infected in human CEM cells assessed as virus-induced giant cell formation after 4 days by microscopic analysis; assay type: functional, organism-based; details: Human immunodeficiency virus 2, ISOLATE ROD, CCRF-CEM, 96 h; procedure, shortened: as §2
CCRF-CEM [11] = assay: Cytostatic activity against thymidine kinase-deficient human CEM cells assessed as growth inhibition after 3 days by particle counting analysis; assay type: functional, cell-based; details: 72 h; procedure, shortened: as §1
COLO 320 = assay: Cytostatic activity against human COLO320 cells assessed as growth inhibition after 3 days by particle counting analysis; assay type: functional, cell-based; details: COLO 320, 72 h; procedure, shortened: as §1
Caco-2 = assay: Cytostatic activity against human Caco2 cells assessed as growth inhibition after 3 days by particle counting analysis; assay type: functional, cell-based; details: Caco-2, 72 h; procedure, shortened: as §1
CCRF-CEM [12] = assay: Cytotoxicity against human CEM cells; assay type: cell-based
MT4 = assay: Cytotoxicity against human MT4 cells assessed as cell viability by propidium iodide staining-based cell counting analysis
Procedure, shortened: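 MT-4 cultures, untreated or treated, were counted on an automated cell counter. Total and dead cells were enumerated by propidium iodide-based assay.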

[13] = test system: Human immunodeficiency virus 1; assay: Antiviral activity against HIV1 infected in human MT4 cells assessed as p24 production after 3 days; details: Human immunodeficiency virus 1, MT4, 72 h

CCOc1nc(N)nc2c1ncn2[C@@H]1O[C@H](COP(=O)(N[C@@H](C)C(=O)OCC(C)(C)C)N[C@@H](C)C(=O)OCC(C)(C)C)[C@@H](O)[C@@]1(C)F
EC50 (Hepatitis C virus; Huh-7, read-out: EC50): 0.05 µM | CC50 (Huh-7; human, huh-7, read-out: CC50): 73 µM

C[C@H](NP(=O)(N[C@@H](C)C(=O)OCc1ccccc1)OC[C@H]1O[C@@H](n2cnc(C(N)=O)c2N)[C@H](O)[C@@H]1O)C(=O)OCc1ccccc1
EC50 (Human alphaherpesvirus 1 [1]): > 100 µM | MCC [2]: > 100 µM | IC50 (L1210 [3]): > 250 µM | IC50 (CCRF-CEM [4]): > 250 µM | EC50 (Human alphaherpesvirus 2): > 100 µM | IC50 (HeLa [5]): > 250 µM | EC50 (Human alphaherpesvirus 1 [6]): > 100 µM | EC50 (Felid alphaherpesvirus 1): > 100 µM | IC50 (HeLa [7]): > 250 µM

NC(=O)c1ncn([C@@H]2O[C@H](CO)[C@@H](O)[C@H]2O)c1N [ACADESINE]
EC50 (Human alphaherpesvirus 1 [1]): > 100 µM | MCC [2]: > 100 µM | IC50 (L1210 [3]): ≥ 250 µM | IC50 (CCRF-CEM [4]): 210 µM | EC50 (Human alphaherpesvirus 2): > 100 µM | IC50 (HeLa [5]): 165 µM | EC50 (Human alphaherpesvirus 1 [6]): > 100 µM | EC50 (Felid alphaherpesvirus 1): > 100 µM | IC50 (HeLa [7]): ≥ 250 µM

Cc1cn([C@H]2C=C[C@@H](CO)O2)c(=O)[nH]c1=O [STAVUDINE]
IC50 (L1210 [8]): ≥ 250 µM | EC50 [9]: 0.39 µM | EC50 [10]: 0.58 µM | IC50 (CCRF-CEM [11]): > 250 µM | IC50 (HeLa [5]): > 250 µM | IC50 (COLO 320): 159 µM | IC50 (Caco-2): > 250 µM | IC50 (HeLa [7]): > 250 µM

Cc1cn([C@H]2C=C[C@@H](COP(=O)(N[C@@H](C)C(=O)OCc3ccccc3)N[C@@H](C)C(=O)OCc3ccccc3)O2)c(=O)[nH]c1=O
IC50 (L1210 [8]): 7.4 µM | EC50 [9]: 0.14 µM | IC50 (L1210 [3]): 8.9 µM | EC50 [10]: 0.096 µM | IC50 (CCRF-CEM [11]): 46 µM | IC50 (CCRF-CEM [4]): 92 µM | IC50 (HeLa [5]): 116 µM | IC50 (COLO 320): 133 µM | IC50 (Caco-2): 241 µM | IC50 (HeLa [7]): 29 µM

C[C@H](NP(=O)(N[C@@H](C)C(=O)OCC(C)(C)C)OC[C@H]1O[C@@H](n2cnc(C(N)=O)n2)[C@H](O)[C@@H]1O)C(=O)OCC(C)(C)C
EC50 (Hepatitis C virus; Huh-7, read-out: ED50 (the source's name)): > 100 µM | CC50 (Huh-7; human, huh-7, read-out: ED50 (the source's name)): > 100 µM

Nc1ccn([C@@H]2CS[C@H](CO)O2)c(=O)n1 [LAMIVUDINE]
IC50 (L1210 [8]): > 250 µM | EC50 [9]: 0.099 µM | IC50 (L1210 [3]): > 250 µM | CC50 (CCRF-CEM [12]): > 250 µM | EC50 [10]: 0.18 µM | IC50 (CCRF-CEM [11]): > 250 µM | IC50 (CCRF-CEM [4]): > 250 µM | IC50 (HeLa [5]): > 250 µM | IC50 (COLO 320): > 250 µM | IC50 (Caco-2): > 250 µM | IC50 (HeLa [7]): > 250 µM

C[C@H](NP(=O)(N[C@@H](C)C(=O)OCc1ccccc1)OC[C@@]1(N=[N+]=[N-])O[C@@H](n2ccc(=O)[nH]c2=O)[C@H](O)[C@@H]1O)C(=O)OCc1ccccc1
EC50 (Hepatitis C virus; Huh-7, read-out: EC50): > 40 µM | CC50 (Huh-7; human, huh-7, read-out: CC50): > 100 µM

C[C@H](NP(=O)(N[C@@H](C)C(=O)OCc1ccccc1)OC[C@H]1O[C@@H](n2cnc(C(N)=O)n2)[C@H](O)[C@@H]1O)C(=O)OCc1ccccc1
EC50 (Hepatitis C virus; Huh-7, read-out: EC50): > 100 µM | CC50 (Huh-7; Homo sapiens, Huh-7, read-out: EC50 (the source's name)): > 100 µM

Cc1cn([C@H]2C[C@H](N=[N+]=[N-])[C@@H](COP(=O)(N[C@@H](C)C(=O)OCc3ccccc3)N[C@@H](C)C(=O)OCc3ccccc3)O2)c(=O)[nH]c1=O
EC50 [9]: 0.0092 µM | CC50 (CCRF-CEM [12]): 30 µM | EC50 [10]: 0.03 µM

Cc1cn([C@H]2C[C@H](N=[N+]=[N-])[C@@H](COP(=O)(N[C@@H](C)C(=O)OCC(C)(C)C)N[C@@H](C)C(=O)OCC(C)(C)C)O2)c(=O)[nH]c1=O
EC50 [9]: 0.0083 µM | CC50 (CCRF-CEM [12]): 75 µM | EC50 [10]: 0.013 µM

Nc1ncnc2c1ncn2[C@H]1CC[C@@H](CO)O1
EC50 [9]: 7.2 µM | IC50 (L1210 [3]): > 250 µM | CC50 (CCRF-CEM [12]): > 250 µM | EC50 [10]: 2.8 µM | IC50 (CCRF-CEM [4]): > 250 µM | IC50 (HeLa [5]): > 250 µM

C[C@H](NP(=O)(N[C@@H](C)C(=O)OCc1ccccc1)OC[C@H]1O[C@@H](n2ccc(N)nc2=O)CS1)C(=O)OCc1ccccc1
IC50 (L1210 [8]): 57 µM | EC50 [9]: > 50 µM | IC50 (L1210 [3]): 86 µM | EC50 [10]: > 50 µM | IC50 (CCRF-CEM [11]): 106 µM | IC50 (CCRF-CEM [4]): 116 µM | IC50 (HeLa [5]): 93 µM | IC50 (COLO 320): 85 µM | IC50 (Caco-2): 87 µM | IC50 (HeLa [7]): 38 µM

Nc1nc2c(ncn2COCCO)c(=O)[nH]1 [ACYCLOVIR]
EC50 (Human alphaherpesvirus 1 [1]): 23 µM | MCC [2]: > 100 µM | CC50 (MT4): > 250 µM | EC50 (Human alphaherpesvirus 1 [6]): 0.23 µM | EC50 (Felid alphaherpesvirus 1): > 100 µM | EC50 [13]: > 250 µM

CCCCCc1ccc(-c2cc3cn([C@H]4C[C@H](O)[C@@H](CO)O4)c(=O)nc3o2)cc1 [CF1743]
MCC [2]: ≥ 20 µM
